Test results as given in PubChem BioAssay.
Calls of active or inactive are those of the source.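 The calls were made as follows, unless noted: active = viability at or below 10% of carrier control in both of two separate runs; inconclusive = viability at or below 10% in only one of the two runs; inactive = the rest.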

How the values were obtained:
[1] = Her2 expression decrease, cell viability multiplex – SKBR3 breast tumor cells, AlphaScreen, ATP viability, primary screen (AID 461;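 active = Her2 level under about 52% in both replicate screens, with viability over 70% of control, limit read from the data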;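 as to Her2 level: lower value means less Her2 protein in the cells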;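 as to viability: percent of carrier control wells set as 100% viability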); conditions: SKBR3 Her2 protein level, 18-24 h, measured here: SKBR3 viability, ATP luminescence, at 10 µM
[2] = target: Receptor tyrosine-protein kinase erbB-2 (Homo sapiens) (UniProt P04626); test: as above; conditions: 18-24 h, at 10 µM, stronger effect = lower value
Chain of Receptor tyrosine-protein kinase erbB-2 (Homo sapiens) (P04626 whole entry, looked up): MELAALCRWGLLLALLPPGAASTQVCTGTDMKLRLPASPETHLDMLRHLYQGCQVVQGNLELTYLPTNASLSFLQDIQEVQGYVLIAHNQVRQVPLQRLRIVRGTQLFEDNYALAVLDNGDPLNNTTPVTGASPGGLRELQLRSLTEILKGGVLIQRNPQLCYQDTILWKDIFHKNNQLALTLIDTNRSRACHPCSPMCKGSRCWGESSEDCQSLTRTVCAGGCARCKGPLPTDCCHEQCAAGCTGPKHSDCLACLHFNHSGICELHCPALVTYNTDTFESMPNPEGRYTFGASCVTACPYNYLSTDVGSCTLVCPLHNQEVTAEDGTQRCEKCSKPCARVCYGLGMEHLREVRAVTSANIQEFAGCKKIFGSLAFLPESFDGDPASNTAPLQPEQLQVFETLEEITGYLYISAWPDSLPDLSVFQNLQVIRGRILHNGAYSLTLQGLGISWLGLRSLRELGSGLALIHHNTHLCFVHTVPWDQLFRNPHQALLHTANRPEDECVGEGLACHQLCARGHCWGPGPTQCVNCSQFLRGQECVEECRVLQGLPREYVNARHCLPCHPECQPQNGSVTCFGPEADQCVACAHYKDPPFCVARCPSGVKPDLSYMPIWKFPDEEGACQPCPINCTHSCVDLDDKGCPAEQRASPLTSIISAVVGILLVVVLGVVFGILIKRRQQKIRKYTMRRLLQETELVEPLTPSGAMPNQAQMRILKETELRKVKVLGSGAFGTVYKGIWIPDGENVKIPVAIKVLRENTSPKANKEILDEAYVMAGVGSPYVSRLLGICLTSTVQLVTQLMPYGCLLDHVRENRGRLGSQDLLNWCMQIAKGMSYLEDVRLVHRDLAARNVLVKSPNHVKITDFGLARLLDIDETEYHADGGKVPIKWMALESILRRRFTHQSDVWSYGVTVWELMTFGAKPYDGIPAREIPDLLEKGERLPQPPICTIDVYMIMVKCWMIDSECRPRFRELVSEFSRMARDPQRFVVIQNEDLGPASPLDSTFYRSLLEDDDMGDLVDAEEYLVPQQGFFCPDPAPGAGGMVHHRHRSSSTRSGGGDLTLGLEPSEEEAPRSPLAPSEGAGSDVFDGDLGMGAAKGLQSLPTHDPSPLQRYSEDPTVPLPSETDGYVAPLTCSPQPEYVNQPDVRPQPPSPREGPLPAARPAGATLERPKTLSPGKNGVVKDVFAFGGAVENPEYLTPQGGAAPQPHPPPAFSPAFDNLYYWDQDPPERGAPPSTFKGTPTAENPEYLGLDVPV

[3] = reduced viability of SK-BR-3 breast cancer cells – cell-based, 24 h, human, pilot screen (AID 572); conditions: SK-BR-3 viability, CellTiter-Glo luminescence, at 10 µM, stronger effect = lower value;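 also: compound exposure lasted between 18 and 24 h rather than exactly 24 h; 100% = carrier-treated control wells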
[4] = HUVEC growth inhibition – cell-based, human, primary screen (AID 575;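 active = viability at or below 30% in both replicate assays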;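 also: 100% = median of untreated cell wells with 0.1% DMSO on each plate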); conditions: HUVEC proliferation, CellTiter-Glo luminescence, 72 h; at 10 µM; stronger effect = lower value
Method in brief: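 Material: primary human umbilical vein endothelial cells / Schedule: 72 h exposure, 37 °C, 5% CO2, 30 min RT equilibration / Signal: ATP-based CellTiter-Glo luminescent read / Read-out basis: percent of median DMSO-control luminescence / Control set: 32 DMSO-only cell-control wells (high), 32 MePR drug-control wells (low) per plate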

[5] = H69AR cell proliferation blockers – human, duplicate replicates, primary screen (AID 580;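 active = viability at or under a set limit in both replicates, limit being median viability minus 3 SD, cut at about 48% in these data, passing the limit was not always enough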;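 also: 100% = mean luminescence of untreated wells and 0% = no signal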); conditions: H69AR lung tumor cells viability, ATP luminescence, 72 h; at 10 µM; stronger effect = lower value
[6] = MRP1 drug-resistance reversers in H69AR cells – cell-based, doxorubicin co-treatment, pilot screen (AID 601;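 active = viability loss from added drug above about 55%, and viability with drug at most 40%, in both replicates, limit read from the data, passing the limit was not always enough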); conditions: CellTiter-Glo, 72 h, at 10 µM; for differential viability (reversal): stronger effect = higher value
[7] = yeast transport mutant growth inhibition pilot in 384-well plates, post-Golgi transport modulator project (AID 636; in the data active = inhibition above about 31%); conditions: absorbance 615 nm, about 18 h, stronger effect = higher value
[8] = growth suppression of yeast trafficking mutant, preliminary HTS, modulators of trafficking downstream of Golgi apparatus project, 1536-format plate, OD 615 nm (AID 637; in the data active = inhibition above about 30%); conditions: yeast transport mutant growth, absorbance 615 nm, 18 h; stronger effect = higher value
[9] = H69AR cells + 2 uM doxorubicin, measured here: viability with 2 uM doxorubicin, stronger effect = lower value
[10] = H69AR cells, compound alone cytotoxicity

Structure (SMILES)	viability [1] [%]	Her2 level [2]	viability [3]	viability [4]	viability [5]	differential viability (reversal) ([6]; H69AR cells + 2 uM doxorubicin)	viability [6, 9] [%]	viability [6, 10] [%]	inhibition [7]	inhibition [8]
c1ccc(-c2noc(C3CCCCC3)n2)nc1	91	96.5% (inactive)	91% (inactive)	114% (inactive)	102% (inactive)	11.2% (inactive)	90.4	102	0.82% (inactive)	-2.7% (inactive)
CC(C(=O)N1CCCCC1)n1sc2ccccc2c1=O (stereo not given)	119	102% (inactive)	119% (inactive)	88% (inactive)	87.4% (inactive)	3.18% (inactive)	84.3	87.4	-1.71% (inactive)	11.4% (inactive)
O=C(CSc1nnc(C2CC2)n1Cc1ccccc1)c1ccc(S(=O)(=O)N2CCOCC2)cc1	120	92% (inactive)	120% (inactive)	95% (inactive)	86.9% (inactive)	12.5% (inactive)	74.4	86.9	-1.82% (inactive)	6.72% (inactive)
O=C(Nc1nc(-c2ccccc2)cs1)C1CCCCN1S(=O)(=O)c1ccccc1 (stereo not given)	100	80% (inactive)	100% (inactive)	71.5% (inactive)	73.8% (inactive)	-18.2% (inactive)	92	73.8	-0.13% (inactive)	11.4% (inactive)
COc1ccc(C(C)=O)c(OC(=O)c2ccc(OC)c(OC)c2)c1	104	88.5% (inactive)	104% (inactive)	92.8% (inactive)	98.6% (inactive)	1.11% (inactive)	97.5	98.6	-6.4% (inactive)	-3.33% (inactive)
COCCNc1nc(SCC(=O)N2CCN(c3ccccc3)CC2)nc2ccccc12	72	81.5% (inactive)	72% (inactive)	84.4% (inactive)	84.3% (inactive)	10.4% (inactive)	73.9	84.3	-7.6% (inactive)	-1.48% (inactive)
COC(=O)c1c(C)oc2ccc(NS(=O)(=O)c3cccs3)cc12	106	94.5% (inactive)	106% (inactive)	59% (inactive)	78.9% (inactive)	-21.9% (inactive)	101	78.9	-1.32% (inactive)	5.9% (inactive)
COc1cccc(-c2noc(C3CCCN(C(=O)Cc4ccccc4)C3)n2)c1 (stereo not given)	95	94% (inactive)	95% (inactive)	104% (inactive)	85% (inactive)	-2.34% (inactive)	87.3	85	-0.65% (inactive)	-3.97% (inactive)
COc1ccc(NC(=O)C(C)NS(=O)(=O)c2ccccc2)cc1Cl (stereo not given)	92	99% (inactive)	92% (inactive)	98.4% (inactive)	97.7% (inactive)	6.73% (inactive)	91	97.7	-3.87% (inactive)	-6.19% (inactive)
O=C(COc1nnc2ccccn12)N1CCN(S(=O)(=O)c2ccccc2)CC1	107	86% (inactive)	107% (inactive)	98.8% (inactive)	97.2% (inactive)	13.2% (inactive)	84	97.2	-5.13% (inactive)	-5.09% (inactive)
CCCNS(=O)(=O)c1ccc(C(=O)NCC2CCCO2)cc1 (stereo not given)	96.5	74.5% (inactive)	96.5% (inactive)	106% (inactive)	95.1% (inactive)	-1.32% (inactive)	96.4	95.1	-3.56% (inactive)	0.16% (inactive)
CCOc1ccccc1NS(=O)(=O)c1c(C)noc1C	97.5	93.5% (inactive)	97.5% (inactive)	91.3% (inactive)	109% (inactive)	16.6% (inactive)	92.1	109	-3.42% (inactive)	-0.95% (inactive)
COc1cc(C2c3c(oc4c(C)cc(C)cc4c3=O)C(=O)N2Cc2cccnc2)cc(OC)c1OC (stereo not given)	110	114% (inactive)	110% (inactive)	97.6% (inactive)	110% (inactive)	6.48% (inactive)	104	110	1.33% (inactive)	-3.06% (inactive)
c1coc(-c2nnc(NC3=NCCC3)o2)c1	100	94% (inactive)	100% (inactive)	97.2% (inactive)	98.7% (inactive)	11.4% (inactive)	87.3	98.7	-5.34% (inactive)	-10.2% (inactive)
